Results: ChEMBL document CHEMBL1158806, “Cytotoxic activity of some natural and synthetic guaianolides” (J Nat Prod, 2005)

Legend:
Type in all cases: functional, cell-based
1A9 = test: Cytotoxicity against human 1A9 cells after 3 days by SRB assay; conditions: 1A9, 72 h
Summary of the method: (§1)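 Cells kept in RPMI-1640 with 25 mM HEPES, 0.25% sodium bicarbonate, 10% FBS and 100 µg/mL kanamycin. Freshly trypsinized cells seeded at 1500-7500 per well, with compound added from DMSO-diluted stock. After 3 days, attached cells fixed with cold 50% TCA and stained with 0.4% SRB. Bound dye solubilized and absorbance read at 562 nm. IC50 is 50% growth reduction, mean of three determinations.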

KB = test: Cytotoxicity against human KB cells after 3 days by SRB assay; conditions: 72 h; summary of the method: as §1
HCT-8 = test: Cytotoxicity against human HCT8 cells after 3 days by SRB assay; conditions: HCT-8, 72 h; summary of the method: as §1
A549 = test: Cytotoxicity against human A549 cells after 3 days by SRB assay; conditions: A549, 72 h; summary of the method: as §1
MCF7 = test: Cytotoxicity against human MCF7 cells after 3 days by SRB assay; conditions: MCF7, 72 h; summary of the method: as §1
[1] = Cytotoxicity against human KBVIN cells after 3 days by SRB assay; conditions: 72 h; summary of the method: as §1
SK-MEL-2 = test: Cytotoxicity against human SK-MEL-2 cells after 3 days by SRB assay; conditions: SK-MEL-2, 72 h; summary of the method: as §1

Structure (SMILES) | IC50 (1A9) [nM] | IC50 (KB) [nM] | IC50 (HCT-8) [nM] | IC50 (A549) [nM] | IC50 (MCF7) [nM] | IC50 [1] [nM] | IC50 (SK-MEL-2) [nM]
CC(=O)O[C@H]1C(=O)[C@@]2(C)[C@H]([C@H](OC(=O)c3ccccc3)[C@]3(O)C[C@H](OC(=O)[C@H](O)[C@@H](NC(=O)c4ccccc4)c4ccccc4)C(C)=C1C3(C)C)[C@]1(OC(C)=O)CO[C@@H]1C[C@@H]2O [PACLITAXEL] | 2 | 1 | 13 |  |  |  | 
C=C1C(=O)O[C@H]2[C@H]1[C@@H](OC(=O)[C@@](C)(O)CO)CC(=C)[C@@H]1C[C@H](O)[C@@](O)(CCl)[C@H]21 [CEBELLIN J] |  |  |  | > 24000 | > 24000 |  | 
C=C1C(=O)O[C@H]2[C@H]1[C@@H](OC(=O)[C@](C)(O)CCl)CC(=C)[C@@H]1C[C@H](O)[C@]3(CO3)[C@H]21 [CHLOROHYSSOPIFOLIN C] | 800 | 2000 | 1600 | 9300 | 1500 | 1500 | 
C=C1C(=O)O[C@H]2[C@H]1[C@@H](OC(=O)[C@@]1(C)CO1)CC(=C)[C@@H]1C[C@H](O)[C@](O)(CO)[C@H]21 [BABYLIN B] |  |  |  | > 26300 | > 26300 |  | 
CO[C@@]12[C@H](COC(N)=O)C3=C(C(=O)C(C)=C(N)C3=O)N1C[C@@H]1N[C@@H]12 [MITOMYCIN] |  | 600 | 600 | 300 | 1500 |  | 
C=C1C(=O)O[C@H]2[C@H]1[C@@H](OC(=O)[C@](C)(O)CI)CC(=C)[C@@H]1C[C@H](O)[C@]3(CO3)[C@H]21 | 800 | 2000 |  | 7300 |  | 1800 | 
C=C1C(=O)O[C@H]2[C@H]1[C@@H](OC(=O)[C@]1(C)CO1)CC(=C)[C@@H]1C[C@H](O)[C@]3(CO3)[C@H]21 [REPIN] | 300 | 1400 | 800 | 2500 | 1100 | 800 | 2500
C=C(CO)C(=O)O[C@H]1CC(=C)[C@@H]2C[C@H](O)C(=C)[C@@H]2[C@H]2OC(=O)C(=C)[C@@H]21 [CYNAROPICRIN] |  | 15900 |  | 16500 | 3200 |  | 5800
C=C(CO)C(=O)O[C@H]1CC(=C)[C@@H]2C[C@H](O)[C@]3(CO3)[C@@H]2[C@H]2OC(=O)C(=C)[C@@H]21 [JANERIN] | 5000 | 3000 | 5500 | 19900 |  | 25900 | 8000
C=C1C(=O)O[C@H]2[C@H]1[C@@H](OC(=O)[C@@]1(C)CO1)CC(=C)[C@@H]1C[C@H](O)[C@](O)(CI)[C@H]21 | 5600 | 4100 | 4500 | 13700 |  | 18600 | 9400
C=C1C(=O)O[C@H]2[C@H]1[C@@H](OC(=O)[C@](C)(O)CCl)CC(=C)[C@@H]1C[C@H](O)[C@](O)(CCl)[C@H]21 [CENTAUREPENSIN] | 700 | 4100 |  | 10300 |  | 2800 | 
C=C1C(=O)O[C@H]2[C@H]1[C@@H](OC(=O)[C@@]1(C)CO1)CC(=C)[C@@H]1C[C@H](OC(=O)[C@@H]3OC(c4ccccc4)=N[C@H]3c3ccccc3)[C@@]3(CO3)[C@H]21 | 800 | 2600 | 500 | 3400 |  | 2600 | 1500
C=C1C(=O)O[C@H]2[C@H]1[C@@H](OC(=O)[C@](C)(O)CO)CC(=C)[C@@H]1C[C@H](O)[C@]3(CO3)[C@H]21 [BABYLIN A] |  |  |  | > 26300 | > 26300 |  | 
C=C(C)C(=O)O[C@H]1CC(=C)[C@@H]2C[C@H](O)C(=C)[C@@H]2[C@H]2OC(=O)C(=C)[C@@H]21 [AGUERIN B] |  |  |  | 26400 | 3300 |  | 
C=C1C(=O)O[C@H]2[C@H]1[C@@H](OC(=O)[C@](C)(O)CBr)CC(=C)[C@@H]1C[C@H](O)[C@]3(CO3)[C@H]21 | 1100 | 1100 | 1300 | 4300 |  | 6300 | 3600
C=C1C(=O)O[C@H]2[C@H]1[C@@H](OC(=O)[C@](C)(O)CI)CC(=C)[C@@H]1C[C@H](O)[C@](O)(CI)[C@H]21 | 1300 | 1000 | 1300 | 3600 |  | 5500 | 2600
C=C1C(=O)O[C@H]2[C@H]1[C@@H](OC(=O)[C@](C)(O)CBr)CC(=C)[C@@H]1C[C@H](O)[C@](O)(CBr)[C@H]21 | 400 | 1100 |  | 4200 |  | 1300 | 
C=C1C(=O)O[C@H]2[C@H]1[C@@H](OC(=O)[C@@]1(C)CO1)CC(=C)[C@@H]1C[C@H](OC(=O)[C@H](O)[C@@H](NC(=O)c3ccccc3)c3ccccc3)[C@@]3(CO3)[C@H]21 | 200 | 300 | 500 | 800 |  | 7500 | 1000
